Measurements of several laboratories.
In brackets after ≈: the same amount, converted by molar mass.

CO/N=C(\C(=O)N[C@@H]1C(=O)N2C(C(=O)O)=CCS[C@H]12)c1csc(N)n1  MIC (Acinetobacter baumannii; microbial growth, broth dilution; ATCC19606): 16 µg/mL (≈ 41.7 µM)
O=C1OC[C@H]2OC(O)[C@H](O)[C@@H](O)[C@@H]2OC(=O)c2cc(O)c(O)c(O)c2-c2c(O)c(O)c3oc(=O)c4c(c(O)c(O)c5oc(=O)c2c3c54)-c2c1cc(O)c(O)c2O (mixture of isomers)  MBC (Streptococcus gordonii; microbial killing, broth dilution): 400 µg/mL
Cc1n[nH]c2ccc3nc(-c4ccc(C(=O)NCCN(C)C)cc4)c4c(c3c12)CCCCC4  GI50 (G-361; cell growth or viability; 72 h): > 10 µM
O=C1C(=Nc2ccc(Cl)cc2)c2ccccc2N1Cc1ccc([N+](=O)[O-])cc1  IC50 (B16; cell growth or viability, MTT; 48 h): 0.58 µM
CCCCCCC#Cc1cncc(-c2nnc(SCc3cc([N+](=O)[O-])cc([N+](=O)[O-])c3)n2CCCN)c1  MIC (Acinetobacter baumannii; microbial growth, broth dilution; ATCC17978): 32 µg/mL (≈ 61.1 µM)
CCC(C(=O)N1C(=O)C(=Nc2ccc(Cl)cc2Br)c2ccccc21)c1ccccc1 (stereo not shown)  IC50 (B16; cell growth or viability, MTT; 48 h): 27.1 µM
CNC(C)C1CCC(N)C(OC2C(N)CC(N)C(OC3OCC(C)(O)C(NC)C3O)C2O)O1 (stereo not shown)  MIC (Acinetobacter baumannii; microbial growth, broth dilution; ATCC19606): 16 µg/mL (≈ 33.5 µM)
CNC(C)C1CCC(N)C(OC2C(N)CC(N)C(OC3OCC(C)(O)C(NC)C3O)C2O)O1 (stereo not shown)  MBC (Acinetobacter baumannii; microbial killing, broth dilution; ATCC19606; 24 h): 32 mM
Cc1n[nH]c2ccc3nc(-c4ccc(C(=O)NCCN(C)C)cc4)c4c(c3c12)CCCC4  GI50 (G-361; cell growth or viability; 72 h): 3.49 µM
O=C1C(=Nc2ccccc2I)c2ccccc2N1Cc1ccc([N+](=O)[O-])cc1  IC50 (B16; cell growth or viability, MTT; 48 h): 0.27 µM
O=c1cc(OCc2cc(-c3ccccc3)no2)c2ccccc2o1  IC50 (Z-138; cell growth or viability, MTS; 72 h): > 100 µM
O=C(O[C@@H]1O[C@@H]2COC(=O)c3cc(O)c(O)c(O)c3-c3c(cc(O)c(O)c3O)C(=O)O[C@H]([C@H]1O)[C@@H]2O)c1cc(O)c(O)c(O)c1  inhibition zone (Streptococcus gordonii; microbial growth, disc diffusion; 500 µg/disc): 14 mm
CN(C)[C@@H]1C(O)=C(C(N)=O)C(=O)[C@@]2(O)C(O)=C3C(=O)c4c(O)cccc4[C@@](C)(O)[C@H]3C[C@@H]12  MIC (Acinetobacter baumannii; microbial growth, broth dilution; ATCC19606): 4 µg/mL (≈ 9 µM)
O=c1oc2c(O)c(O)cc3c(=O)oc4c(O)c(O)cc1c4c23  inhibition zone (Streptococcus gordonii; microbial growth, disc diffusion; 500 µg/disc): 16 mm
C[C@@H](O)[C@H]1C(=O)N2C(C(=O)O)=C(SCCN=CN)C[C@H]12  MIC (Acinetobacter baumannii; microbial growth, broth dilution; ATCCBAA1605): > 64 µg/mL
O=C1Nc2ccccc2C1=Nc1ccc(Cl)cc1  IC50 (B16; cell growth or viability, MTT; 48 h): 32.6 µM
C[C@@H]1O[C@@H](OC[C@H]2O[C@@H](Oc3c(-c4ccc(O)c(O)c4)oc4cc(O)cc(O)c4c3=O)[C@H](O)[C@@H](O)[C@@H]2O)[C@H](O)[C@H](O)[C@H]1O  MBC (Streptococcus gordonii; microbial killing, broth dilution): 400 µg/mL
CC(C)c1cccc(C(C)C)c1N=C1C(=O)N(Cc2cccc(Cl)c2)c2ccccc21  IC50 (B16; cell growth or viability, MTT; 48 h): 40.9 µM
CC1(C)S[C@@H]2[C@H](NC(=O)[C@H](N)c3ccc(O)cc3)C(=O)N2[C@H]1C(=O)O  MIC (Acinetobacter baumannii; microbial growth, broth dilution; ATCC19606): > 64 µg/mL
O=C1C(=Nc2ccc(Cl)cc2)c2ccccc2N1Cc1cccc(Cl)c1  IC50 (B16; cell growth or viability, MTT; 48 h): 1.56 µM
Oc1cc(O)c2c(c1)O[C@H](c1cc(O)c(O)c(O)c1)[C@@H](O)C2  inhibition zone (Streptococcus gordonii; microbial growth, disc diffusion; 500 µg/disc): 11.6 mm
CC(C)c1cccc(C(C)C)c1N=C1C(=O)N(Cc2ccccc2)c2ccccc21  IC50 (B16; cell growth or viability, MTT; 48 h): 6.77 µM
C[C@H]1[C@H](NC(=O)/C(=N\OC(C)(C)C(=O)O)c2csc(N)n2)C(=O)N1S(=O)(=O)O  MIC (Acinetobacter baumannii; microbial growth, broth dilution; ATCC19606): 16 µg/mL (≈ 36.7 µM)
COc1cc(N=C2C(=O)Nc3ccccc32)cc(OC)c1  IC50 (B16; cell growth or viability, MTT; 48 h): 3.02 µM
O=C1O[C@H]2[C@@H]3OC(=O)c4cc(O)c(O)c(O)c4-c4c(O)c(O)c5oc(=O)c6c(c(O)c(O)c7oc(=O)c4c5c76)-c4c(cc(O)c(O)c4O)C(=O)OC[C@H]3OC(O)[C@@H]2OC(=O)c2cc(O)c(O)c(O)c2-c2c1cc(O)c(O)c2O (mixture of isomers)  MBC (Streptococcus gordonii; microbial killing, broth dilution): 400 µg/mL
